Measurements: article PMC9898299 (Heliyon, 2023)

Legend:
U937 cells = assay: CellTiter-Glo Luminescent cell viability assay; format: cell-based, human; conditions: for inhibition at 25 µM / inhibition at 50 µM / inhibition at 100 µM / inhibition at 200 µM: Homo sapiens, U-937, 72 h, read-out: Percent inhibition at different concentrations of compounds (antiproliferative); for Percent inhibition at different concentrations of compounds (antiproliferative): U937 cells, 72 h, relative to Mitomycin C = 100%
Procedure, shortened: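 Human myeloid leukaemia U937 cells exposed to a range of test compound concentrations for 72 h, with Mitomycin C as positive control and DMSO diluent as negative control. CellTiter-Glo reagent added at an equal volume to the medium, mixed 2 min for lysis, then held 10 min at room temperature before luminescence was read. Viability was computed as RLU test ×100/RLU control. Half-maximal inhibitory concentration was fitted from the dose series.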

[1] = LDH release cytotoxicity assay; format: cell-based; conditions: human, U937 cells
Procedure, shortened: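 U937 cells were plated in 96-well format and given various test compound concentrations, with Triton X100 as positive cytotoxicity control, for 4 h at 37 °C. Plates were spun 5 min at 1000 RPM, and supernatant was moved to a fresh plate with LDH detection reagent for 10 min at room temperature in the dark. Optical density was then read, and half-maximal concentration was derived from the doses.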

Row | Compound | inhibition at 25 µM (U937 cells) [%] | inhibition at 50 µM (U937 cells) [%] | inhibition at 100 µM (U937 cells) [%] | inhibition at 200 µM (U937 cells) [%] | inhibition at 4 h, 12.5 µM [1] [%] | inhibition at 4 h, 25 µM [1] [%] | inhibition at 4 h, 50 µM [1] [%] | inhibition at 4 h, 100 µM [1] [%] | Percent inhibition at different concentrations of compounds (antiproliferative) (U937 cells; 25 μM) [%] | Percent inhibition at different concentrations of compounds (antiproliferative) (U937 cells; 50 μM) [%] | Percent inhibition at different concentrations of compounds (antiproliferative) (U937 cells; 100 μM) [%] | Percent inhibition at different concentrations of compounds (antiproliferative) (U937 cells; 200 μM) [%]
1 | COC(=O)COc1cccc(NC(=O)C2(c3ccccc3)CC2)c1 [Compound 8a, Methyl 2-(3-(1-phenylcyclopropane-1-carboxamido)phenoxy)acetate] | 28 | 28 | 102 | 100 | -1 | 2 | 2 | 1 |  |  |  | 
2 | COC(=O)COc1ccc(NC(=O)C2(c3ccccc3)CC2)cc1 [Compound 8b, Methyl 2-(4-(1-phenylcyclopropane-1-carboxamido)phenoxy)acetate] | 41 | 44 | 102 | 101 | -2 | -3 | -2 | -2 |  |  |  | 
3 | COC(=O)COc1ccc(NC(=O)C2(c3ccccc3)CC2)c(C)c1 [Compound 8c, Methyl 2-(3-methyl-4-(1-phenylcyclopropane-1-carboxamido)phenoxy)acetate] | 37 | 63 | 102 | 101 | 0 | -1 | 0 | -1 |  |  |  | 
4 | COC(=O)COc1ccc(NC(=O)C2(c3ccccc3)CC2)cc1Br [Compound 8d, Methyl 2-(2-bromo-4-(1-phenylcyclopropane-1-carboxamido)phenoxy)acetate] | 15 | 24 | 100 | 101 | -1 | 0 | 3 | -3 |  |  |  | 
5 | COC(=O)COc1cccc(NC(=O)C2(c3cccc(C)c3)CC2)c1 [Compound 8e, Methyl 2-(3-(1-(m-tolyl)cyclopropane-1-carboxamido)phenoxy)acetate] | 46 | 45 | 59 | 101 | -3 | -4 | -1 | -1 |  |  |  | 
6 | COC(=O)COc1ccc(NC(=O)C2(c3cccc(C)c3)CC2)cc1 [Compound 8f, Methyl 2-(4-(1-(m-tolyl)cyclopropane-1-carboxamido)phenoxy)acetate] | 34 | 36 | 32 | 100 | -1 | -1 | 0 | 0 |  |  |  | 
7 | COC(=O)COc1ccc(NC(=O)C2(c3cccc(C)c3)CC2)c(C)c1 [Compound 8g, Methyl 2-(3-methyl-4-(1-(m-tolyl)cyclopropane-1-carboxamido)phenoxy)acetate] | 18 | 25 | 89 | 100 | 0 | 0 | 1 | 0 |  |  |  | 
8 | COC(=O)COc1cccc(NC(=O)C2(c3ccc(OC)cc3)CC2)c1 [Compound 8h, Methyl 2-(3-(1-(4-methoxyphenyl)cyclopropane-1-carboxamido)phenoxy)acetate] | 17 | 80 | 98 | 100 | 0 | 3 | 0 | -2 |  |  |  | 
9 | COC(=O)COc1ccc(NC(=O)C2(c3ccc(OC)cc3)CC2)cc1 [Compound 8i, Methyl 2-(4-(1-(4-methoxyphenyl)cyclopropane-1-carboxamido)phenoxy)acetate] | 28 | 38 | 80 | 101 | -3 | 0 | -2 | -2 |  |  |  | 
10 | COC(=O)COc1ccc(NC(=O)C2(c3ccc(F)cc3)CC2)cc1 [Compound 8j, Methyl 2-(4-(1-(4-fluorophenyl)cyclopropane-1-carboxamido)phenoxy)acetate] | -12 | 39 | 76 | 101 | 0 | -1 | -2 | -1 |  |  |  | 
11 | COC(=O)COc1ccc(NC(=O)C2(c3ccc(F)cc3)CC2)c(C)c1 [Compound 8k, Methyl 2-(4-(1-(4-fluorophenyl)cyclopropane-1-carboxamido)-3-methylphenoxy)acetate] | 32 | 74 | 101 | 102 | 0 | 0 | -1 | 4 |  |  |  | 
12 | COC(=O)COc1cccc(NC(=O)C2(c3ccc(Cl)cc3)CC2)c1 [Compound 8l, Methyl 2-(3-(1-(4-chlorophenyl)cyclopropane-1-carboxamido)phenoxy)acetate] | 63 | 96 | 101 | 102 | -1 | -1 | 0 | 2 |  |  |  | 
13 | COC(=O)COc1ccc(NC(=O)C2(c3ccc(Cl)cc3)CC2)cc1 [Compound 8m, Methyl 2-(4-(1-(4-chlorophenyl)cyclopropane-1-carboxamido)phenoxy)acetate] | 39 | 49 | 99 | 101 | -1 | 1 | 1 | 0 |  |  |  | 
14 | COC(=O)COc1ccc(NC(=O)C2(c3ccc(Cl)cc3)CC2)c(C)c1 [Compound 8n, Methyl 2-(4-(1-(4-chlorophenyl)cyclopropane-1-carboxamido)-3-methylphenoxy)acetate] | 28 | 33 | 101 | 101 | 0 | -1 | 1 | -1 |  |  |  | 
15 | COC(=O)COc1ccc(NC(=O)C2(c3ccc(Cl)cc3)CC2)cc1Br [Compound 8o, Methyl 2-(2-bromo-4-(1-(4-chlorophenyl)cyclopropane-1-carboxamido)phenoxy)acetate] | 52 | 77 | 102 | 102 | 0 | -2 | -2 | -4 |  |  |  | 
16 | COC(=O)COc1cccc(NC(=O)C2(c3cccc(Br)c3)CC2)c1 [Compound 8p, Methyl 2-(3-(1-(3-bromophenyl)cyclopropane-1-carboxamido)phenoxy)acetate] | 37 | 60 | 101 | 102 | 0 | -1 | 0 | 0 |  |  |  | 
17 | COC(=O)COc1ccc(NC(=O)C2(c3cccc(Br)c3)CC2)c(C)c1 [Compound 8r, Methyl 2-(4-(1-(3-bromophenyl)cyclopropane-1-carboxamido)-3-methylphenoxy)acetate] | 27 | 84 | 100 | 101 | -1 | -1 | 1 | -2 |  |  |  | 
18 | COC(=O)COc1ccc(NC(=O)C2(c3ccc(Cl)c(Cl)c3)CC2)cc1 [Compound 8s, Methyl 2-(4-(1-(3,4-dichlorophenyl)cyclopropane-1-carboxamido)phenoxy)acetate] | 40 | 64 | 102 | 102 | 4 | 0 | -1 | 0 |  |  |  | 
19 | Methyl 2-(4-(1-(3-bromophenyl)cyclopropane-1-carboxamido)-3-methylphenoxy)acetate [Compound 8q] |  |  |  |  |  |  |  |  | 26 | 45 | 102 | 102
